Data on twelve molecules can be found in ChEMBL document CHEMBL4627282, “Synthesis of guggulsterone derivatives as potential anti-austerity agents against PANC-1 human pancreatic cancer cells” (Bioorg Med Chem Lett, 2020).

For orientation: pIC50 means the negative decadic logarithm of the IC50, by convention in mol/L. Low readings indicate a high IC50, high ones a low IC50. One may read the inhibition as the change of the read-out against control, counted positive when it falls.

pIC50: −log10 of the molar value. Active and inactive are the calls of the source. No cut-off for these calls is given here.

The subject of experiment [1] is PANC-1. Description: Anti-austerity activity against human PANC1 cells assessed as cell killing incubated in nutrient deprived medium. The format is functional. A digest of the protocol: (§1)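 PANC-1 cells were exposed to a concentration series in nutrient-deprived medium (NDM; no glucose, amino acids or serum) and, in parallel, in complete DMEM. Survival was plotted against log concentration, and PC50, the concentration preferentially cytotoxic under starvation, was read from the curve.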

Experiment [2] has as its system PANC-1. Description: Cytotoxicity against human PANC1 cells incubated in normal DMEM medium. The format is cell-based. A digest of the protocol: as §1
In experiment [3] the test system is PANC-1. Description: Selectivity index, ratio of IC50 for human PANC1 cells incubated in normal DMEM medium to PC50 for human PANC1 cells incubated in nutrient-deprived medium.
Experiment [4] concerns PANC-1. Description: Inhibition of cell migration in human PANC1 cells at 3 uM incubated in nutrient deprived medium measured every 10 mins for 24 hrs by live cell imaging analysis. Format: functional, cell-based. In short, it runs like this: (§2)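 Cells were treated in NDM in a stage-top incubator at 37 °C under 5% CO2. Phase-contrast images were captured every 10 min for 24 h on a digital imaging system with a 10× objective. Cell mobility, shrinkage, swelling and leakage of cytoplasm were scored from the time-lapse record.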

Experiment [5] relates to PANC-1. Description: Induction of cell death in human PANC1 cells assessed as cell shrinkage at 3 uM incubated in nutrient deprived medium measured every 10 mins […] by live cell imaging analysis. Format: functional, cell-based. A digest of the protocol:
as §2

Experiment [6] relates to PANC-1. Description: Induction of cell death in human PANC1 cells assessed as swelling of cells at 3 uM incubated in nutrient deprived medium measured every 10 mins for […] by live cell imaging analysis. The format is functional, cell-based. In short, it runs like this:
as §2

The test system of experiment [7] is PANC-1. Description: Induction of cell death in human PANC1 cells assessed as leakage of cytoplasmic content at 3 uM incubated in nutrient deprived medium measured every 10 mins for […] by live cell imaging analysis. Format: functional, cell-based. A digest of the protocol: as §2
Experiment [8] deals with PANC-1. Description: Induction of cell death in human PANC1 cells assessed as rounded cell morphology at 3 uM incubated for 24 hrs in nutrient deprived medium by ethidium bromide and acridine orange dye based phase contrast microscopy. Format: functional. A digest of the protocol: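 PANC-1 cells were held in NDM for 24 h with compound, alongside untreated controls, then double-stained with acridine orange and ethidium bromide. Imaging was in fluorescence (green AO marks live cells, red EB marks dead or dying cells) and in phase-contrast mode to assess morphology.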

The test system of experiment [9] is PANC-1. Description: Inhibition of colony formation in human PANC1 cells incubated for 10 days in DMEM by crystal violet staining based assay.
Experiment [10] concerns PANC-1. Description: Inhibition of colony formation in human PANC1 cells at 1.25 uM incubated for 10 days in DMEM by crystal violet staining based assay. Conditions: PANC-1, 240 h.
Experiment [11] concerns PANC-1. Description: Inhibition of cell migration in human PANC1 cells at 5 uM incubated in nutrient deprived medium measured every 10 mins for 24 hrs by live cell imaging analysis. Format: functional, cell-based.
In experiment [12] the test system is PANC-1. Description: Induction of cell death in human PANC1 cells assessed as cell shrinkage at 5 uM incubated in nutrient deprived medium measured every 10 mins for 12 hrs by live cell imaging analysis. The format is functional, cell-based.
The subject of experiment [13] is PANC-1. Description: Induction of cell death in human PANC1 cells assessed as swelling of cells at 5 uM incubated in nutrient deprived medium measured every 10 mins for 12 hrs by live cell imaging analysis. Format: functional, cell-based.
Experiment [14] relates to PANC-1. Description: Induction of cell death in human PANC1 cells assessed as leakage of cytoplasmic content at 5 uM incubated in nutrient deprived medium measured every 10 mins for 12 hrs by live cell imaging analysis. Format: functional, cell-based.
For experiment [15], the system named is PANC-1. Description: Induction of cell death in human PANC1 cells assessed as rounded cell morphology at 5 uM incubated for 24 hrs in nutrient deprived medium by ethidium bromide and acridine orange dye based phase contrast microscopy. The format is functional. A digest of the protocol: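 PANC-1 cells treated in NDM for 24 h, then double-stained with ethidium bromide and acridine orange. They were imaged in fluorescence (green for live, red for dead or dying) and phase-contrast modes on a digital microscope, and morphology was judged against untreated controls.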

In experiment [16] the test system is PANC-1. Description: Inhibition of colony formation in human PANC1 cells at 50 uM incubated for 10 days in nutrient deprived medium by crystal violet staining based assay. Format: functional, cell-based.

`C=C1C(=O)C[C@H]2[C@@H]3CCC4=CC(=O)CC[C@]4(C)[C@H]3CC[C@]12C`: in the experiment on PANC-1 [1], the Activity entry is “Dose-dependent effect”. The PC50 with PANC-1 [1] came to 1.6 µM. Also, the pIC50 with PANC-1 [2] is 4.96. Also, the Ratio in the experiment on PANC-1 [3] is recorded as 6.5. The inhibition entry in the experiment on PANC-1 [4] was “Active”. The result in the experiment on PANC-1 [5], with PANC-1 [6], in the experiment with PANC-1 [7] and with PANC-1 [8] was Active. The inhibition entry in the experiment on PANC-1 [9] was “Dose-dependent effect”. In the experiment with PANC-1 [10], this molecule gave an inhibition at 1.25 µM of 100%.

As to `COc1cc(C[C@H]2C(=O)OC[C@@H]2Cc2ccc(OC)c(OC)c2)ccc1O` [ARCTIGENIN], the PC50 in the experiment on PANC-1 [1] was determined as 0.8 µM.

For `CCC/C=C1\C(=O)C[C@H]2[C@@H]3CCC4=CC(=O)CC[C@]4(C)[C@H]3CC[C@]12C`, the PC50 in the experiment on PANC-1 [1] turned out to be 18 µM. Moreover, in the experiment with PANC-1 [2], the pIC50 was < 4.00.

As to `C/C=C1/C(=O)C[C@H]2[C@@H]3CC[C@H]4CC(=O)CC[C@]4(C)[C@H]3CC[C@]12C`, the PC50 in the experiment on PANC-1 [1] was >100 µM. The pIC50 in the experiment on PANC-1 [2] was < 4.00.

On to `CC/C=C1/C(=O)C[C@H]2[C@@H]3CCC4=CC(=O)CC[C@]4(C)[C@H]3CC[C@]12C`, for which the PC50 in the experiment with PANC-1 [1] turned out to be 50 µM. In addition, the pIC50 in the experiment with PANC-1 [2] was < 4.00.

`C/C=C1/C(=O)C[C@H]2[C@@H]3CCC4=CC(=O)CC[C@]4(C)[C@H]3CC[C@]12C` [E-GUGGULSTERONE]: in the experiment on PANC-1 [1], the PC50 stood at 42 µM. The negative-log IC50 (pIC50) in the experiment on PANC-1 [2] is < 4.00.

With `CC=C1CC[C@H]2[C@@H]3CCC4=CC(=O)CC[C@]4(C)[C@H]3CC[C@]12C` (mixture of isomers), the Activity entry in the experiment on PANC-1 [1] is “Dose-dependent effect”. Also, the pIC50 in the experiment on PANC-1 [2] is < 4.00. The Ratio with PANC-1 [3] is 34. The inhibition entry in the experiment on PANC-1 [11] and in the experiment on PANC-1 [16] was “Active” in each case. The outcome in the experiment on PANC-1 [12], in the experiment with PANC-1 [13], in the experiment with PANC-1 [14] and in the experiment with PANC-1 [15] was Active. Besides, the inhibition result in the experiment on PANC-1 [9] was “Dose-dependent effect”.

On to `COCCC/C=C1/C(=O)C[C@H]2[C@@H]3CCC4=CC(=O)CC[C@]4(C)[C@H]3CC[C@]12C`, for which the PC50 with PANC-1 [1] came out at 52 µM. Further, the pIC50 in the experiment with PANC-1 [2] is < 4.00.

Regarding `CC/C=C1\C(=O)C[C@H]2[C@@H]3CCC4=CC(=O)CC[C@]4(C)[C@H]3CC[C@]12C`, the PC50 in the experiment on PANC-1 [1] was 17 µM. The pIC50 in the experiment on PANC-1 [2] was < 4.00.

On to `C/C=C1\C(=O)C[C@H]2[C@@H]3CCC4=CC(=O)CC[C@]4(C)[C@H]3CC[C@]12C` [GUGGULSTERONE], for which the PC50 with PANC-1 [1] was 37 µM. This molecule also gave a pIC50 in the experiment with PANC-1 [2] of 4.38.

Regarding `CC[C@H]1C(=O)C[C@H]2[C@@H]3CC[C@H]4CC(=O)CC[C@]4(C)[C@H]3CC[C@]12C`, the PC50 with PANC-1 [1] stood at 18 µM. Moreover, in the experiment with PANC-1 [2], the pIC50 is < 4.00.

Consider `CCC/C=C1/C(=O)C[C@H]2[C@@H]3CCC4=CC(=O)CC[C@]4(C)[C@H]3CC[C@]12C`, for which, in the experiment with PANC-1 [1], the PC50 was 14 µM. Further, the pIC50 in the experiment with PANC-1 [2] is < 4.00.
